Compound activity: PubChem BioAssay, The Scripps Research Institute Molecular Screening Center
Only some compounds are listed: those with a hit (about 1.9% of all), similar ones and a draw of the others.
M4 PAM = human M4 muscarinic receptor positive allosteric modulators, primary screen, CHO-K1 cells, Fluo-8 calcium fluorescence; AID 624126, 2012; Muscarinic acetylcholine receptor M4 (Homo sapiens), P08173; activation, % at 3 µM; hit rate 0.4% among 360,000; CHO-K1 hM4/Gqi5, ACh EC20; 0% = ACh EC20, 100% = maximal ACh;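 active = activation above its plate's cutoff, the mean activation of sample wells plus 3 SD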
CHRM4 agonist = human M4 muscarinic receptor agonists, primary screen, CHO-K1 cells, Fluo-8 calcium fluorescence; Muscarinic acetylcholine receptor M4 (Homo sapiens), P08173; CHO-K1 hM4/Gqi5; vehicle 0%, full acetylcholine response 100%; activation, % at 3 µM; hit rate 0.14% among 360,000; AID 624127, 2012;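 active = activation above the run mean over all test wells plus 3 SD, cut at about 32% in these data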;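 note: peak over basal fluorescence ratio per well then scaled between controls; 0% = DMSO wells and 100% = acetylcholine at EC100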
CHRM5 antagonist = human M5 muscarinic receptor antagonists, primary screen, CHO cells, Fluo-8 calcium fluorescence. Muscarinic acetylcholine receptor M5 (Homo sapiens), P08912. CHO-hM5 cells, ACh EC80. inhibition, % at 3 µM. hit rate 0.59% among 360,000. AID 624040, 2012;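 active = inhibition above a per-plate cutoff, the mean of that plate's test compounds plus 3 SD, cut at about 27% in these data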;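 note: 0% = acetylcholine EC80 with DMSO and 100% = DMSO without agonist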
Target sequence (P08912 whole entry, looked up): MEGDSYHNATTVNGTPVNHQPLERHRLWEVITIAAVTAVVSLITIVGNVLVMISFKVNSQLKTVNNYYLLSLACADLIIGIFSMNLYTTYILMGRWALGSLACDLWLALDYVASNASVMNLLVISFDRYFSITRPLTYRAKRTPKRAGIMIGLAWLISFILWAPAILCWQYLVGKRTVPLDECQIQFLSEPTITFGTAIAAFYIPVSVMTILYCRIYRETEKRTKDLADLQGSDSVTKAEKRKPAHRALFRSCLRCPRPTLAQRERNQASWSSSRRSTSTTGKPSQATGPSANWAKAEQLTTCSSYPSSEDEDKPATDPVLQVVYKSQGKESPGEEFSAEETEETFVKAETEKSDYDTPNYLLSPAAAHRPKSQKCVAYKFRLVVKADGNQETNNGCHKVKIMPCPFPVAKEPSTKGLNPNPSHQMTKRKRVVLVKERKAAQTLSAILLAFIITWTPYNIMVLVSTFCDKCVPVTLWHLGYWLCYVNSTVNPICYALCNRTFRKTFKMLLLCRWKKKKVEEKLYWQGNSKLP
M4 antag = human M4 muscarinic receptor antagonists, primary screen, CHO cells, Fluo-8 calcium fluorescence; CHO-hM4 cells, ACh EC80; inhibition, % at 3 µM; hit rate 0.73% among 360,000; AID 624125, 2012;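 active = inhibition above its plate's cutoff, the mean inhibition of sample wells plus 3 SD, cut at about 27% in these data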;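 note: 0% = acetylcholine EC80 with DMSO and 100% = DMSO without agonist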
M5 PAM = human M5 muscarinic receptor positive allosteric modulators, primary screen, CHO-K1 cells, Fluo-8 calcium fluorescence. CHO-K1 hM5, ACh EC20 PAM; 0% = ACh EC20, 100% = ACh EC100. activation, % at 3 µM. hit rate 0.3% among 360,000. Muscarinic acetylcholine receptor M5 (Homo sapiens), P08912;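 active = activation above the run cutoff, the mean activation of all test compounds plus 3 SD, cut at about 18% in these data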
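system = human M5 receptor in CHO-K1 cells | compound = one concentration, 3 µM final (nominal) | schedule = Post-acetylcholine fluorescence recording 140 s | signal = Fluo-8 calcium dye fluorescence, kinetic read | benchmarks = low control EC20 acetylcholine (0%), high control EC100 acetylcholine (100%) | repeats = singlicate, one well per test compound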
CHRM5 agonist = human M5 muscarinic receptor agonists, primary screen, CHO-K1 cells, Fluo-8 calcium fluorescence | Muscarinic acetylcholine receptor M5 (Homo sapiens), P08912 | CHO-K1 hM5 cells; 0% DMSO wells, 100% maximal acetylcholine response | activation, % at 3 µM | hit rate 0.19% among 360,000;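 active = activation above the run's mean over test compounds plus 3 SD, cut at about 23% in these data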;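 note: signal is peak over basal fluorescence ratio across the kinetic read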
Active calls of the source: *.

SMILES	M4 PAM	CHRM4 agonist	CHRM5 antagonist	M4 antag	M5 PAM	CHRM5 agonist
CC(C)C[C@H]1CNC(=S)N1CC1CCN(CCC23CC4CC(CC(C4)C2)C3)CC1	-16.1	3.1	49.2*	66.6*	-19.5	-3.4
c1cncc(CNc2ncnc3sccc23)c1	-0.5	4.9	10.9	2.0	-9.2	0.4
CCCC(C(=O)Nc1ccc(S(=O)(=O)N2CCOCC2)cc1)c1ccccc1 (stereo unspecified)	-5.3	22.1	5.2	4.4	-5.8	23.3*
O=C(Nc1ccc([N+](=O)[O-])cc1)Nc1ccc(OC(F)F)c(Cl)c1	-12.6	11.1	32.7*	16.8	-19.4	8.1
CCCCCCOc1ccc(/C(C)=N/NC2=NCCN2)cc1[N+](=O)[O-]	16.9	5.5	-6.4	4.9	5.6	-2.2
CCC(C)[C@@H](C(=O)Nc1ccc2c(c1)OCO2)N1Cc2ccccc2C1=O (stereo partly specified)	18.6*	-1.8	-0.3	-18.7	-2.9	-2.3
Cc1c(C)c2c(OCC(=O)NCC3CCC(C(=O)O)CC3)cc3c(c2oc1=O)CCC(C)(C)O3 (stereo unspecified)	0.0	1.8	3.7	-17.1	-6.7	1.7
CCN1C(=O)/C(=C/c2ccc(N3CCCC3)cc2)NC1=S	-17.3	58.4*	58.9*	36.8*	-21.5	96.5*
O=C(Cc1ccccc1)NN=Cc1ccccc1	9.3	0.8	4.0	-7.2	-0.9	-0.1
COc1ccc(NC(=O)CCNC(=O)c2ccc([N+](=O)[O-])cc2)cc1S(=O)(=O)N1CCCCC1	21.8*	0.3	-2.4	-14.2	4.2	2.6
CS(=O)(=O)N(CC(=O)N1CCCC1)c1cccc(Cl)c1	4.5	0.2	3.3	2.2	28.4*	-6.8
COC(=O)c1ccccc1NC(=O)CCCOc1cc(=O)n(C)c2ccccc12	-0.3	1.4	6.3	4.0	-1.1	1.9
Cc1cccc(NC(=O)CSc2nccn2Cc2ccco2)c1C	18.5*	1.4	-37.2	2.4	19.9*	-2.2
O=C(c1ccc(F)cc1)N1CCN2C(=O)c3ccccc3C12c1ccccc1 (stereo unspecified)	-24.0	17.9	34.4*	5.9	-34.9	-15.2
CCN(CC)CCOCCOC(=O)C1(c2ccccc2)CCCC1	-16.8	2.4	95.8*	90.8*	-19.2	-1.1
Cc1ccc(C(CNS(=O)(=O)c2ccc(F)cc2C)N2CCN(C)CC2)cc1 (stereo unspecified)	4.6	4.3	2.2	-5.6	3.6	-5.3
S=c1[nH]nc(-c2cccnc2)n1C1CCCCC1	25.8*	1.2	11.1	-1.4	3.8	-3.8
O=S(=O)(c1ccccc1)N1CCC(Oc2ccc(-n3cnnn3)cc2)CC1	-12.4	25.9	9.4	28.2*	-15.2	5.5
CCOC(=O)CC1c2nc3ccccc3cc2CN1C(=O)OCC (stereo unspecified)	5.0	2.9	7.8	-12.4	1.4	2.0
Cc1cc(NC(=O)CCC(=O)N(c2ccccc2)C(C(=O)NC2CCCC2)c2ccccc2C)no1 (stereo unspecified)	-7.8	1.4	-4.6	8.0	8.9	-4.3
COc1ccc(NC2CCCN(C(=O)c3cc4ncccn4n3)C2)cc1 (stereo unspecified)	4.4	1.4	-5.8	0.4	-6.8	-1.3
O=C(Nc1ccccc1)Nc1ccc(-n2ccc(C(F)(F)F)n2)cc1	-61.8	24.9	50.6*	44.9*	-36.0	5.9
Cc1ccc(NC(=O)c2ccc3c(c2)[nH]c(=O)n3C(C)C)cc1	-9.4	4.6	27.6*	1.2	-16.1	-0.6
Nc1ccccc1C#CC(=O)c1ccccc1	-3.2	1.1	5.7	-1.9	-1.0	1.1
CCN(CC)c1ccc(S(=O)(=O)N2CCOCC2)cc1NC(=O)COC(=O)/C=C/c1ccccc1	-12.8	19.1	19.9	10.1	-37.1	-3.2
Cc1nn(-c2ccccc2)c(Cl)c1C(=O)NCC1CCCO1 (stereo unspecified)	2.6	1.7	-3.6	-10.5	5.6	2.2
COc1cc2c(cc1OC)CN(C(=O)C1CCCN(C(=O)c3ccc(Cl)cc3)C1)CC2 (stereo unspecified)	8.8	0.6	-1.9	2.4	-1.6	2.5
COc1ccc(OC)c(NC(=O)NNC(=O)COc2ccc(-c3ccccc3)cc2)c1	-1.7	0.7	-18.7	2.2	9.2	-1.3
O=C(NC(NC(=S)Nc1ccccc1)C(Cl)(Cl)Cl)c1cccc(Cl)c1 (stereo unspecified)	-5.0	12.5	44.4*	8.7	-10.1	7.4
Cc1ccccc1NC(=O)CSc1[nH]c(=O)cc(C)c1C#N	-1.8	2.8	-3.4	-0.6	3.2	5.1
